Assay [1] addresses T1, Angiotensin-converting enzyme (Oryctolagus cuniculus, UniProt P12822).
T1 sequence (P12822 whole entry): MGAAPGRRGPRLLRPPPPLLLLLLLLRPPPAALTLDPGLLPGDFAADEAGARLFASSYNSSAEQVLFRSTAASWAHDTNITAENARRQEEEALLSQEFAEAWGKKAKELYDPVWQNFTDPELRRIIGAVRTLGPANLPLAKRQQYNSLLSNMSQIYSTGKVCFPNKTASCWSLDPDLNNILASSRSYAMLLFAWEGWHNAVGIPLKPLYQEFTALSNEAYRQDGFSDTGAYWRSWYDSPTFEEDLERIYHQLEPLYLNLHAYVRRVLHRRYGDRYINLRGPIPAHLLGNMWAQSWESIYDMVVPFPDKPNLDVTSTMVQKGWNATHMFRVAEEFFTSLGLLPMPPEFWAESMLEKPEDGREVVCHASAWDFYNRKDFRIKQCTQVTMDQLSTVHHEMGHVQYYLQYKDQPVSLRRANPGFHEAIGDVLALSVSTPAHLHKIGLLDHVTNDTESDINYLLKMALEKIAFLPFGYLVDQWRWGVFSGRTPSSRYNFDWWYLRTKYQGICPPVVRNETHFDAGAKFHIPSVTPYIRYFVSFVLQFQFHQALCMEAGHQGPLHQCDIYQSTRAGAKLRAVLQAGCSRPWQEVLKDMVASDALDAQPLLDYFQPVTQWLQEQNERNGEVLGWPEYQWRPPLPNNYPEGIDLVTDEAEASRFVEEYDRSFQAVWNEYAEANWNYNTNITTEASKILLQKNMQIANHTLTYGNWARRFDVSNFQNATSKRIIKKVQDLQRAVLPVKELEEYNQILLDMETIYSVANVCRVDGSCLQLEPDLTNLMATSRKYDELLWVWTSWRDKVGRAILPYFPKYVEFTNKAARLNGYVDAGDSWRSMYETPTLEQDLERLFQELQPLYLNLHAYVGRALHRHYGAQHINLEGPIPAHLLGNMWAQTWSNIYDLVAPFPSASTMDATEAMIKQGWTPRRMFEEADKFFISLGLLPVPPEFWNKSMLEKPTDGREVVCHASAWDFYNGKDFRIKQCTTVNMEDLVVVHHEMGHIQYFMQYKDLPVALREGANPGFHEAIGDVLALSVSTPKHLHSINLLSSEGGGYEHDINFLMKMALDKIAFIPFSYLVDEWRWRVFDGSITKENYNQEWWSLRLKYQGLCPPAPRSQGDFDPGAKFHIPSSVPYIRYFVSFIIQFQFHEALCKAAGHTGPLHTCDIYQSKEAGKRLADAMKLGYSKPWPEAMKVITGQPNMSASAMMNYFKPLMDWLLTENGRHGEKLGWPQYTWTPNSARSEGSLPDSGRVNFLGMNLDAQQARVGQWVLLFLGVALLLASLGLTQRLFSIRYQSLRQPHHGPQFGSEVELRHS
Put plainly: Binding affinity of compound against rabbit lung angiotensin I-converting enzyme (ACE) was determined. A digest of the protocol:
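Rabbit lung ACE. Spectrophotometric assay with recrystallized (furylacryloyl)phenylalanyl-glycylglycine as substrate; colored contaminants removed beforehand. Thiol content of inhibitor solutions checked with Ellman's reagent just before testing.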

Assay [2] deals with T2, Neprilysin (Rattus norvegicus, UniProt P07861).
T2 sequence (P07861 whole entry): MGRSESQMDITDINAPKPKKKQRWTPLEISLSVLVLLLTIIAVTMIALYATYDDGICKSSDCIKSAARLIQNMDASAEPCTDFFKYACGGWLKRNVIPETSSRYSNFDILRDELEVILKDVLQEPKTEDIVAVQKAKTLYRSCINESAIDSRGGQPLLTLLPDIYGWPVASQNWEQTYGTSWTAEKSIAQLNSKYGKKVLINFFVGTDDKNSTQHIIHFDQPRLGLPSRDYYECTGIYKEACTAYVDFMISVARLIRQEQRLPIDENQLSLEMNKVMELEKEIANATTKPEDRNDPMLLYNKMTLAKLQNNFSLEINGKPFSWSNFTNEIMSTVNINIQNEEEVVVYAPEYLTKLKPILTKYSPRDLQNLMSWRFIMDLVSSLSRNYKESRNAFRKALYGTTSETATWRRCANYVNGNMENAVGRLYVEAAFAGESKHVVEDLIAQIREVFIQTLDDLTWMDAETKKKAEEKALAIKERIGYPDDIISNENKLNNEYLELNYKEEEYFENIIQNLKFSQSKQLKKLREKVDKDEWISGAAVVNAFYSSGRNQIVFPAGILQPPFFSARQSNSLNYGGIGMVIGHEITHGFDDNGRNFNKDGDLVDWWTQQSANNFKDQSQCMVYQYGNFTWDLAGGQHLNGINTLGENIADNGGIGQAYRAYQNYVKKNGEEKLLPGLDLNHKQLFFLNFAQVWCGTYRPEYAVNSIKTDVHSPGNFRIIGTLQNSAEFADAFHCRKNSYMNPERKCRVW
Put plainly: Binding affinity of compound against rat kidney neutral endopeptidase (NEP) was determined. The essentials: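 Rat kidney NEP. Fluorogenic assay using dansyl-D-Ala-Gly-(p-nitro)Phe-Gly-OH as substrate. Inhibitor solutions assayed for thiol content with Ellman's reagent immediately prior to testing.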

Where only a bound is given, the exact number is not on record here.

The values below come from ChEMBL document CHEMBL1126771, “Application of a conformationally restricted Phe-Leu dipeptide mimetic to the design of a combined inhibitor of angiotensin I-converting enzyme and neutral endopeptidase 24.11” (J Med Chem, 1993).

For orientation: Ki means the dissociation constant of the complex between target and ligand, obtained from inhibition or displacement. Lower therefore signals higher affinity.

Take `O=C(NC1Cc2ccccc2C2CCC[C@H](C(=O)O)N2C1=O)C(S)Cc1ccccc1` (stereo in doubt): the values for the inhibitory constant (Ki) in assay [1] and in assay [2] were 0.11 nM and 0.08 nM, respectively.
For the molecule `O=C(O)[C@H]1CCCC2c3ccccc3C[C@@H](CS)C(=O)N21` (stereo in doubt; 4), the Ki in assay [1] was more than 7 nM; in assay [2], 45 nM.
Consider `O=C(O)[C@H](CCc1ccccc1)N[C@@H]1Cc2ccccc2C2CCC[C@H](C(=O)O)N2C1=O` (some centres not stated), for which the Ki in assay [1] was 0.004 nM; in assay [2] it was more than 10000 nM.
For `O=C(CS)N[C@@H]1Cc2ccccc2C2CCC[C@H](C(=O)O)N2C1=O` (some centres not stated) the same measures were 2 nM and 5 nM.
As to `O=C(O)[C@H]1CCCC2c3ccccc3C[C@@H](CS)C(=O)N21` (stereo in doubt; 3), the inhibitory constant (Ki) in assay [1] was 2 nM; in assay [2], more than 300 nM.
`O=C(NC1Cc2ccccc2C2CCC[C@H](C(=O)O)N2C1=O)C(S)Cc1ccccc1` (stereo in doubt; 11b): the Ki in assay [1] was found to be 4.5 nM; in assay [2], 0.07 nM.
